According to ChEMBL document CHEMBL3763086, “Salicylanilide N-monosubstituted carbamates: Synthesis and in vitro antimicrobial activity” (2016):
Values after ≈ are worked out from the molar mass of the structure shown.

How the values were obtained:
Assay type in all cases: functional
[1] = system: Trichophyton mentagrophytes; assay: Antifungal activity against Trichophyton mentagrophytes 445 after 72 hrs by microbroth dilution method; conditions: Trichophyton mentagrophytes, 445, 72 h
Escherichia coli [2] = assay: Antibacterial activity against Escherichia coli CCM 4517 after 24 hrs by microbroth dilution method; conditions: CCM 4517, 24 h
How it was run: (§1)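 Microbroth dilution modified per M07-A07 in Mueller-Hinton broth, pH 7.4 (±0.2). Inoculum in sterile water adjusted to 0.5 McFarland. MIC taken as growth reduction of at least 90% (IC90) versus control, read visually and at 540 nm after 24 and 48 h incubation in the dark.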

Klebsiella pneumoniae [3] = assay: Antibacterial activity against ESBL-positive Klebsiella pneumoniae J 14368/08 after 24 hrs by microbroth dilution method; conditions: J 14368/08, 24 h; how it was run: as §1
Candida albicans [4] = assay: Antifungal activity against Candida albicans ATCC 44859 after 48 hrs by microbroth dilution method; conditions: ATCC 44859, 48 h
Lichtheimia corymbifera [5] = assay: Antifungal activity against Absidia corymbifera 272 after 48 hrs by microbroth dilution method; conditions: Lichtheimia corymbifera, 272, 48 h
[6] = system: Trichophyton mentagrophytes; assay: Antifungal activity against Trichophyton mentagrophytes 445 after 120 hrs by microbroth dilution method; conditions: Trichophyton mentagrophytes, 445, 120 h
Nakaseomyces glabratus [7] = assay: Antifungal activity against Candida glabrata 20/I after 24 hrs by microbroth dilution method
Candida tropicalis [8] = assay: Antifungal activity against Candida tropicalis 156 after 48 hrs by microbroth dilution method; conditions: Candida tropicalis, 156, 48 h
Pichia kudriavzevii [9] = assay: Antifungal activity against Candida krusei E28 after 48 hrs by microbroth dilution method; conditions: E28, 48 h
Trichosporon asahii [10] = assay: Antifungal activity against Trichosporon asahii 1188 after 24 hrs by microbroth dilution method; conditions: Trichosporon asahii, 1188, 24 h
Trichosporon asahii [11] = assay: Antifungal activity against Trichosporon asahii 1188 after 48 hrs by microbroth dilution method; conditions: Trichosporon asahii, 1188, 48 h
Nakaseomyces glabratus [12] = assay: Antifungal activity against Candida glabrata 20/I after 48 hrs by microbroth dilution method
Staphylococcus aureus [13] = assay: Antibacterial activity against Staphylococcus aureus CCM 4516/08 after 24 hrs by microbroth dilution method; conditions: CCM 4516/08, 24 h; how it was run: as §1
Pichia kudriavzevii [14] = assay: Antifungal activity against Candida krusei E28 after 24 hrs by microbroth dilution method; conditions: E28, 24 h
Candida tropicalis [15] = assay: Antifungal activity against Candida tropicalis 156 after 24 hrs by microbroth dilution method; conditions: Candida tropicalis, 156, 24 h
Enterococcus sp. [16] = assay: Antibacterial activity against Enterococcus sp. J 14365/08 after 48 hrs by microbroth dilution method; conditions: J 14365/08, 48 h; how it was run: as §1
Escherichia coli [17] = assay: Antibacterial activity against Escherichia coli CCM 4517 after 48 hrs by microbroth dilution method; conditions: CCM 4517, 48 h; how it was run: as §1
Enterococcus sp. [18] = assay: Antibacterial activity against Enterococcus sp. J 14365/08 after 24 hrs by microbroth dilution method; conditions: J 14365/08, 24 h; how it was run: as §1
Staphylococcus aureus [19] = assay: Antibacterial activity against methicillin-resistant Staphylococcus aureus H 5996/08 after 48 hrs by microbroth dilution method; conditions: H 5996/08, 48 h
How it was run: (§2)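 Microdilution broth method modified after M07-A07 in Mueller-Hinton broth adjusted to pH 7.4 (±0.2). Inoculum prepared in sterile water to 0.5 McFarland (1.5 × 10^8 CFU/mL). MIC taken as growth reduction versus control (IC95 per table header), read visually and spectrophotometrically at 540 nm after 24 and 48 h incubation in the dark.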

Staphylococcus aureus [20] = assay: Antibacterial activity against Staphylococcus aureus CCM 4516/08 after 48 hrs by microbroth dilution method; conditions: CCM 4516/08, 48 h; how it was run: as §2
Candida albicans [21] = assay: Antifungal activity against Candida albicans ATCC 44859 after 24 hrs by microbroth dilution method; conditions: ATCC 44859, 24 h
Klebsiella pneumoniae [22] = assay: Antibacterial activity against Klebsiella pneumoniae D 11750/08 after 24 hrs by microbroth dilution method; conditions: D 11750/08, 24 h; how it was run: as §1
[23] = system: Staphylococcus epidermidis; assay: Antibacterial activity against Staphylococcus epidermidis H 6966/08 after 48 hrs by microbroth dilution method; conditions: H 6966/08, 48 h; how it was run: as §1
Klebsiella pneumoniae [24] = assay: Antibacterial activity against Klebsiella pneumoniae D 11750/08 after 48 hrs by microbroth dilution method; conditions: D 11750/08, 48 h; how it was run: as §1
Staphylococcus aureus [25] = assay: Antibacterial activity against methicillin-resistant Staphylococcus aureus H 5996/08 after 24 hrs by microbroth dilution method; conditions: H 5996/08, 24 h; how it was run: as §2
Lichtheimia corymbifera [26] = assay: Antifungal activity against Absidia corymbifera 272 after 24 hrs by microbroth dilution method; conditions: Lichtheimia corymbifera, 272, 24 h
Klebsiella pneumoniae [27] = assay: Antibacterial activity against ESBL-positive Klebsiella pneumoniae J 14368/08 after 48 hrs by microbroth dilution method; conditions: J 14368/08, 48 h; how it was run: as §1
[28] = system: Staphylococcus epidermidis; assay: Antibacterial activity against Staphylococcus epidermidis H 6966/08 after 24 hrs by microbroth dilution method; conditions: H 6966/08, 24 h; how it was run: as §1

Structure (SMILES)	MIC [1] [µM]	MIC (Escherichia coli [2]) [µM]	MIC (Klebsiella pneumoniae [3]) [µM]	MIC (Candida albicans [4]) [µM]	MIC (Lichtheimia corymbifera [5]) [µM]	MIC [6] [µM]	MIC (Nakaseomyces glabratus [7]) [µM]	MIC (Candida tropicalis [8]) [µM]	MIC (Pichia kudriavzevii [9]) [µM]	MIC (Trichosporon asahii [10]) [µM]	MIC (Trichosporon asahii [11]) [µM]	MIC (Nakaseomyces glabratus [12]) [µM]	MIC (Staphylococcus aureus [13]) [µM]	MIC (Pichia kudriavzevii [14]) [µM]	MIC (Candida tropicalis [15]) [µM]	MIC (Enterococcus sp. [16]) [µM]	MIC (Escherichia coli [17]) [µM]	MIC (Enterococcus sp. [18]) [µM]	MIC (Staphylococcus aureus [19]) [µM]	MIC (Staphylococcus aureus [20]) [µM]	other results
O=C(NCCc1ccccc1)Oc1ccc(Cl)cc1C(=O)Nc1ccc(Cl)cc1	1.95 (≈ 0.837 µg/mL)	125 (≈ 53.7 µg/mL)	31.2 (≈ 13.4 µg/mL)	> 500	> 500	1.95 (≈ 0.837 µg/mL)	> 500	> 500	> 500	> 500	> 500	> 500	3.9 (≈ 1.67 µg/mL)	> 500	> 500	500 (≈ 215 µg/mL)	500 (≈ 215 µg/mL)	500 (≈ 215 µg/mL)	15.6 (≈ 6.71 µg/mL)	15.6 (≈ 6.71 µg/mL)	MIC (Candida albicans [21]): > 500 µM; MIC (Klebsiella pneumoniae [22]): 500 µM (≈ 215 µg/mL); MIC [23]: 15.6 µM (≈ 6.71 µg/mL); MIC (Klebsiella pneumoniae [24]): 500 µM (≈ 215 µg/mL); MIC (Staphylococcus aureus [25]): 3.9 µM (≈ 1.67 µg/mL); MIC (Lichtheimia corymbifera [26]): > 500 µM; MIC (Klebsiella pneumoniae [27]): 31.2 µM (≈ 13.4 µg/mL); MIC [28]: 3.9 µM (≈ 1.67 µg/mL)
O=C(NC1CCCCC1)Oc1ccc(Cl)cc1C(=O)Nc1ccc(Br)cc1	1.95 (≈ 0.881 µg/mL)	> 500	> 500	> 125	> 125	1.95 (≈ 0.881 µg/mL)	> 125	> 125	> 125	62.5 (≈ 28.2 µg/mL)	62.5 (≈ 28.2 µg/mL)	> 125	≤ 0.49	> 125	> 125	500 (≈ 226 µg/mL)	> 500	500 (≈ 226 µg/mL)	1.95 (≈ 0.881 µg/mL)	0.98 (≈ 0.443 µg/mL)	MIC (Candida albicans [21]): > 125 µM; MIC (Klebsiella pneumoniae [22]): > 500 µM; MIC [23]: 0.98 µM (≈ 0.443 µg/mL); MIC (Klebsiella pneumoniae [24]): > 500 µM; MIC (Staphylococcus aureus [25]): ≤ 0.49 µM; MIC (Lichtheimia corymbifera [26]): > 125 µM; MIC (Klebsiella pneumoniae [27]): > 500 µM; MIC [28]: ≤ 0.49 µM
O=C(NCc1ccccc1)Oc1ccc(Cl)cc1C(=O)Nc1ccc(Cl)cc1	1.95 (≈ 0.81 µg/mL)	> 125	62.5 (≈ 26 µg/mL)	> 125	> 125	1.95 (≈ 0.81 µg/mL)	> 125	> 125	62.5 (≈ 26 µg/mL)	15.6 (≈ 6.49 µg/mL)	15.6 (≈ 6.49 µg/mL)	> 125	3.9 (≈ 1.62 µg/mL)	62.5 (≈ 26 µg/mL)	> 125	> 125	> 125	> 125	15.6 (≈ 6.49 µg/mL)	15.6 (≈ 6.49 µg/mL)	MIC (Candida albicans [21]): > 125 µM; MIC (Klebsiella pneumoniae [22]): 125 µM (≈ 51.9 µg/mL); MIC [23]: 3.9 µM (≈ 1.62 µg/mL); MIC (Klebsiella pneumoniae [24]): 125 µM (≈ 51.9 µg/mL); MIC (Staphylococcus aureus [25]): 7.81 µM (≈ 3.24 µg/mL); MIC (Lichtheimia corymbifera [26]): > 125 µM; MIC (Klebsiella pneumoniae [27]): 125 µM (≈ 51.9 µg/mL); MIC [28]: 3.9 µM (≈ 1.62 µg/mL)
O=C(NCCc1ccccc1)Oc1ccc(Cl)cc1C(=O)Nc1ccc(Br)cc1	3.9 (≈ 1.85 µg/mL)	> 500	> 500	> 125	125 (≈ 59.2 µg/mL)	3.9 (≈ 1.85 µg/mL)	125 (≈ 59.2 µg/mL)	> 125	> 125	62.5 (≈ 29.6 µg/mL)	62.5 (≈ 29.6 µg/mL)	125 (≈ 59.2 µg/mL)	≤ 0.49	> 125	> 125	> 500	> 500	> 500	1.95 (≈ 0.924 µg/mL)	1.95 (≈ 0.924 µg/mL)	MIC (Candida albicans [21]): > 125 µM; MIC (Klebsiella pneumoniae [22]): > 500 µM; MIC [23]: 0.98 µM (≈ 0.464 µg/mL); MIC (Klebsiella pneumoniae [24]): > 500 µM; MIC (Staphylococcus aureus [25]): 0.98 µM (≈ 0.464 µg/mL); MIC (Lichtheimia corymbifera [26]): 125 µM (≈ 59.2 µg/mL); MIC (Klebsiella pneumoniae [27]): > 500 µM; MIC [28]: ≤ 0.49 µM
O=C(NC1CCCCC1)Oc1ccc(Cl)cc1C(=O)Nc1ccc(F)cc1	1.95 (≈ 0.762 µg/mL)	> 125	62.5 (≈ 24.4 µg/mL)	> 125	> 125	1.95 (≈ 0.762 µg/mL)	125 (≈ 48.9 µg/mL)	> 125	> 125	62.5 (≈ 24.4 µg/mL)	> 125	> 125	15.6 (≈ 6.1 µg/mL)	> 125	> 125	> 125	> 125	> 125	31.2 (≈ 12.2 µg/mL)	15.6 (≈ 6.1 µg/mL)	MIC (Candida albicans [21]): > 125 µM; MIC (Klebsiella pneumoniae [22]): > 125 µM; MIC [23]: 7.81 µM (≈ 3.05 µg/mL); MIC (Klebsiella pneumoniae [24]): > 125 µM; MIC (Staphylococcus aureus [25]): 31.2 µM (≈ 12.2 µg/mL); MIC (Lichtheimia corymbifera [26]): 125 µM (≈ 48.9 µg/mL); MIC (Klebsiella pneumoniae [27]): 62.5 µM (≈ 24.4 µg/mL); MIC [28]: 7.81 µM (≈ 3.05 µg/mL)
